The text below walks through data of ChEMBL document CHEMBL4706509, “Oligosaccharide-camptothecin conjugates as potential antineoplastic drugs: Design, synthesis and biological evaluation” (Eur J Med Chem, 2020).

Test [1] relates to HCT-116. Kind of test: Antitumor activity against human HCT-116 cells assessed as inhibition of cell growth measured after 48 hrs by MTT assay. It is filed as functional, cell-based. To be noted: HCT-116, 48 h. An outline of the steps: (§1)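 MTT assay; cells seeded in 96-well plates, exposed 48 h to freshly prepared compound at five concentrations, four replicate wells each; MTT (5 mg/mL) added for 4 h, formazan dissolved in DMSO, absorbance at 490 nm. IC50 by nonlinear regression; mean of three independent experiments.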

The subject of test [2] is SW1990. As to the kind of experiment: Antitumor activity against human SW1990 cells assessed as inhibition of cell growth measured after 48 hrs by MTT assay. The settings on record: SW1990, 48 h. In kind it is functional, cell-based. An outline of the steps:
as §1

The test system of test [3] is HEK293. As to the kind of experiment: Cytotoxicity against human HEK293 cells assessed as reduction in cell viability measured after 48 hrs by MTT assay. It is filed as cell-based. The settings on record: HEK293, 48 h. An outline of the steps:
as §1

In test [4] the test system is HepG2. As to the kind of experiment: Antitumor activity against human HepG2 cells assessed as inhibition of cell growth measured after 48 hrs by MTT assay. It is filed as functional, cell-based. The settings on record: HepG2, 48 h. An outline of the steps:
as §1

Test [5] addresses T1, DNA topoisomerase 1 (Homo sapiens) (UniProt P11387).
T1 sequence (whole entry): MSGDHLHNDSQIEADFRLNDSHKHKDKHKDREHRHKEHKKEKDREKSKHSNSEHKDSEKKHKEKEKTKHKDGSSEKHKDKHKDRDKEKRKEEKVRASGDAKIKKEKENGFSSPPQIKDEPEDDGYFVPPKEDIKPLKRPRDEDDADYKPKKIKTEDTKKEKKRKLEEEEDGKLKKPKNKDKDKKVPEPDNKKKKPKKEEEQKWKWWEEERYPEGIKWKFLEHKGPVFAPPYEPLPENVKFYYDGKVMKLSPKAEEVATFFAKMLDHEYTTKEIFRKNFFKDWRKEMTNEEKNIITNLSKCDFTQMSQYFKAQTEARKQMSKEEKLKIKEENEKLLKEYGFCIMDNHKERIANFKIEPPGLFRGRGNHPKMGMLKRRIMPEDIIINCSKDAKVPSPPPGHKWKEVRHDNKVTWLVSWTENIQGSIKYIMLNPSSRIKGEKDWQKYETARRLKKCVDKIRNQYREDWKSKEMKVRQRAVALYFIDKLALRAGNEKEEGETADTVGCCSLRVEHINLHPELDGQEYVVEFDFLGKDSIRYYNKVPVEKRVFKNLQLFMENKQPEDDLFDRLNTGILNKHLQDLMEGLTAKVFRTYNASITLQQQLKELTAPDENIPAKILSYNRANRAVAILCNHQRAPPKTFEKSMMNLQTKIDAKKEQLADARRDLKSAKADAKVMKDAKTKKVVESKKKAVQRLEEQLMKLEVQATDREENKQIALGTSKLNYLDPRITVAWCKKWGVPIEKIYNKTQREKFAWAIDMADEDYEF
Kind of test: Inhibition of human recombinant Topoisomerase 1 using supercoiled pBR322 DNA as substrate at 100 uM incubated for 30 mins by ethidium bromide staining based agarose gel electrophoresis. An outline of the steps:
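Cell-free relaxation assay: 1 U recombinant human Topo I with 0.5 µg supercoiled pBR322 in Topo I buffer (Tris-HCl pH 8.0, KCl, MgCl2, DTT, 0.1% BSA), 37 °C for 30 min. 10-HCPT and irinotecan as positive controls. Supercoiled, relaxed and nicked forms resolved on 0.8% agarose in TAE, 90 V for 2 h, ethidium bromide stained.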

Structures are written as SMILES. Activity calls are given as the source filed them. The calls are words filed in the database; no cut-off is given here.

With `CC[C@@]1(OC(=O)NCCO[C@@H]2O[C@H](COC(C)=O)[C@@H](OC(C)=O)[C@H](OC(C)=O)[C@H]2OC(C)=O)C(=O)OCc2c1cc1n(c2=O)Cc2cc3ccccc3nc2-1`, the IC50 in test [1] was found to be 15 µM; in test [2], 24.8 µM; in test [3] it was 29.5 µM; in test [4], 29.9 µM.

For the compound `CC[C@@]1(OC(=O)NCCOCCOCCO[C@@H]2O[C@H](COC(C)=O)[C@@H](OC(C)=O)[C@H](OC(C)=O)[C@H]2OC(C)=O)C(=O)OCc2c1cc1n(c2=O)Cc2cc3ccccc3nc2-1`, the IC50 in test [1] came out at 0.8 µM; in test [2] it was 4.5 µM; in test [3] it was 0.6 µM; in test [4], 0.7 µM.

As for `CC[C@@]1(O)C(=O)OCc2c1cc1n(c2=O)Cc2cc3cc(O)ccc3nc2-1`, the inhibition entry in test [5] is “Active”.

For the compound `CC[C@@]1(OC(=O)NCCOCCOCCO[C@@H]2O[C@H](COC(C)=O)[C@H](OC(C)=O)[C@H](OC(C)=O)[C@H]2OC(C)=O)C(=O)OCc2c1cc1n(c2=O)Cc2cc3ccccc3nc2-1`, the IC50 in test [1] came to 0.9 µM; in test [2], 8.3 µM; in test [3] it was 0.8 µM; in test [4] it was 0.7 µM. The inhibition entry in test [5] is “Active”.

With `CC[C@@]1(OC(=O)NCCOCCOCCO[C@@H]2O[C@H](CO)[C@H](O)[C@H](O)[C@H]2O)C(=O)OCc2c1cc1n(c2=O)Cc2cc3ccccc3nc2-1`, the IC50 in test [1] came out at 8.2 µM; in test [2], 19.9 µM; in test [3] it was 0.7 µM; in test [4], 1.2 µM. In addition, the inhibition entry in test [5] was “Active”.

Turning to `CC[C@@]1(OC(=O)NCCOCCOCCOC2O[C@H](COC(C)=O)[C@@H](OC(C)=O)[C@H](OC(N)=O)[C@@H]2OC(C)=O)C(=O)OCc2c1cc1n(c2=O)Cc2cc3ccccc3nc2-1` (single isomer, unassigned), the IC50 in test [1] worked out at 4.6 µM; in test [2], 31.4 µM; in test [3], 3.4 µM; in test [4], 1.8 µM.

As to `CC[C@@]1(OC(=O)NCCO[C@@H]2O[C@H](COC(C)=O)[C@@H](OC(C)=O)[C@H](OC(C)=O)[C@@H]2OC(C)=O)C(=O)OCc2c1cc1n(c2=O)Cc2cc3ccccc3nc2-1`, the IC50 was 7.5 µM in test [1], 9.7 µM in test [2], 2.3 µM in test [3] and 4.3 µM in test [4].

Turning to `CC[C@@]1(OC(=O)NCCOCCO[C@@H]2O[C@H](COC(C)=O)[C@@H](OC(C)=O)[C@H](OC(N)=O)[C@@H]2OC(C)=O)C(=O)OCc2c1cc1n(c2=O)Cc2cc3ccccc3nc2-1`, the IC50 in test [1] was found to be 3.6 µM; in test [2], 7.6 µM; in test [3] it was 50.2 µM; in test [4], 3.7 µM.

Take `CC[C@@]1(OC(=O)NCCOCCO[C@@H]2O[C@H](CO)[C@H](O)[C@H](O)[C@H]2O)C(=O)OCc2c1cc1n(c2=O)Cc2cc3ccccc3nc2-1`: the IC50 worked out at 2.6 µM in test [1], 10.6 µM in test [2], 43.5 µM in test [3] and 2.8 µM in test [4].

For the compound `CC[C@@]1(OC(=O)NCCOCCOCCO[C@@H]2O[C@H](CO)[C@@H](O)[C@H](O)[C@H]2O)C(=O)OCc2c1cc1n(c2=O)Cc2cc3ccccc3nc2-1`, the IC50 came out at 4.8 µM in test [1], 12.5 µM in test [2], 0.7 µM in test [3] and 1.3 µM in test [4].

For `CC[C@@]1(OC(=O)NCCO[C@@H]2O[C@H](COC(C)=O)[C@@H](OC(C)=O)[C@H](OC(N)=O)[C@@H]2OC(C)=O)C(=O)OCc2c1cc1n(c2=O)Cc2cc3ccccc3nc2-1`, the IC50 in test [1] worked out at 10.8 µM; in test [2] it was 20.6 µM; in test [3], 3.9 µM; in test [4] it was 18.5 µM.

Take `CC[C@@]1(OC(=O)NCCO[C@@H]2O[C@H](CO)[C@@H](O)[C@H](O)[C@@H]2O)C(=O)OCc2c1cc1n(c2=O)Cc2cc3ccccc3nc2-1`: the IC50 in test [1] came out at 8.2 µM; in test [2], 20.4 µM; in test [3] it was 5.8 µM; in test [4], 10.3 µM.

As for `CC[C@@]1(OC(=O)NCCOCCOCCO[C@@H]2O[C@H](CO)[C@@H](O)[C@H](OC(N)=O)[C@@H]2O)C(=O)OCc2c1cc1n(c2=O)Cc2cc3ccccc3nc2-1`, the IC50 in test [1] is 0.9 µM; in test [2] it was 18.2 µM; in test [3], 0.4 µM; in test [4], 0.8 µM.

`CC[C@@]1(OC(=O)NCCOCCOCCO[C@@H]2O[C@H](COC(C)=O)[C@@H](OC(C)=O)[C@H](OC(C)=O)[C@@H]2OC(C)=O)C(=O)OCc2c1cc1n(c2=O)Cc2cc3ccccc3nc2-1`: the IC50 in test [1] was found to be 0.6 µM; in test [2] it was 28.9 µM; in test [3] it was 3.4 µM; in test [4], 1.6 µM.

As for `CC[C@@]1(OC(=O)NCCO[C@@H]2O[C@H](CO)[C@@H](O)[C@H](OC(N)=O)[C@@H]2O)C(=O)OCc2c1cc1n(c2=O)Cc2cc3ccccc3nc2-1`, the IC50 in test [1] stood at 2.3 µM; in test [2], 32.8 µM; in test [3], 3.2 µM; in test [4], 11.6 µM.

For the compound `CC[C@@]1(OC(=O)NCCOCCOC2O[C@H](COC(C)=O)[C@@H](OC(C)=O)[C@H](OC(C)=O)[C@@H]2OC(C)=O)C(=O)OCc2c1cc1n(c2=O)Cc2cc3ccccc3nc2-1` (single isomer, unassigned), the IC50 is 4.4 µM in test [1], 10.3 µM in test [2], 20.6 µM in test [3] and 4.8 µM in test [4].

Consider `CC[C@@]1(OC(=O)NCCOCCO[C@@H]2O[C@H](CO)[C@@H](O)[C@H](O)[C@H]2O)C(=O)OCc2c1cc1n(c2=O)Cc2cc3ccccc3nc2-1`, for which the IC50 in test [1] is 0.5 µM; in test [2], 9.6 µM; in test [3], 24.6 µM; in test [4], 1.2 µM.

Regarding `CC[C@@]1(OC(=O)NCCOCCO[C@@H]2O[C@H](CO)[C@@H](O)[C@H](O)[C@@H]2O)C(=O)OCc2c1cc1n(c2=O)Cc2cc3ccccc3nc2-1`, the IC50 in test [1] turned out to be 5.6 µM; in test [2], 3.2 µM; in test [3] it was 22.4 µM; in test [4] it was 0.3 µM.

Regarding `CC[C@@]1(OC(=O)NCCOCCOC2O[C@H](COC(C)=O)[C@@H](OC(C)=O)[C@H](OC(C)=O)[C@H]2OC(C)=O)C(=O)OCc2c1cc1n(c2=O)Cc2cc3ccccc3nc2-1` (single isomer, unassigned), the IC50 in test [1] was 4.2 µM; in test [2], 10.3 µM; in test [3], 12.3 µM; in test [4], 2.1 µM.

As for `CC[C@@]1(OC(=O)NCCO[C@@H]2O[C@H](CO)[C@@H](O)[C@H](O)[C@H]2O)C(=O)OCc2c1cc1n(c2=O)Cc2cc3ccccc3nc2-1`, the IC50 in test [1] stood at 4.3 µM; in test [2], 10.3 µM; in test [3], 3.5 µM; in test [4], 3.8 µM.

Take `CC[C@@]1(OC(=O)NCCO[C@@H]2O[C@H](CO)[C@H](O)[C@H](O)[C@H]2O)C(=O)OCc2c1cc1n(c2=O)Cc2cc3ccccc3nc2-1`: the IC50 was determined as 4.1 µM in test [1], 9.3 µM in test [2], 2.2 µM in test [3] and 4.9 µM in test [4].

As for `CC[C@@]1(OC(=O)NCCO[C@@H]2O[C@H](COC(C)=O)[C@H](OC(C)=O)[C@H](OC(C)=O)[C@H]2OC(C)=O)C(=O)OCc2c1cc1n(c2=O)Cc2cc3ccccc3nc2-1`, the IC50 in test [1] is 29.5 µM; in test [2], 37.5 µM; in test [3], 8.6 µM; in test [4] it was 60.2 µM.

With `CC[C@@]1(OC(=O)NCCO[C@@H]2O[C@H](COC(C)=O)[C@@H](OC(C)=O)[C@H](OC(C)=O)[C@@H]2O[C@H]2O[C@H](COC(C)=O)[C@@H](OC(C)=O)[C@H](OC(N)=O)[C@H]2OC(C)=O)C(=O)OCc2c1cc1n(c2=O)Cc2cc3ccccc3nc2-1`, the IC50 was found to be 6.7 µM in test [1], 25.1 µM in test [2], 1.6 µM in test [3] and 4.2 µM in test [4]. Besides, the inhibition result in test [5] is “Active”.

For `CC[C@@]1(OC(=O)NCCOCCOCCO[C@@H]2O[C@H](CO)[C@@H](O)[C@H](O)[C@@H]2O)C(=O)OCc2c1cc1n(c2=O)Cc2cc3ccccc3nc2-1`, the IC50 in test [1] amounted to 0.5 µM; in test [2], 16.3 µM; in test [3], 0.6 µM; in test [4], 0.8 µM.
